Assay results taken from ChEMBL document CHEMBL1130012 (J Med Chem, 1997).

What was measured:
Rattus norvegicus [1] = organism: Rattus norvegicus; test: The Biodistribution of the antagonistic compound in male wistar rats, after 15 minutes of injection in the trachea expressed as (body weight-corrected) uptake value; assay type: organism-based; details: in vivo, 0.25 h
Rattus norvegicus [2] = test: The Biodistribution of the antagonistic compound along with pretreated atropine (2.5 mg/kg) in male wistar rats after 15 minutes of injection in the pancreas expressed as (body weight-corrected) uptake value; assay type: organism-based; details: in vivo, 0.25 h
Method in brief: (§1)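 Same protocol, except the pretreatment was saline containing atropine (0.5 mg/0.5 mL; 2.5 mg/kg) given i.v. 1 min before tail-vein injection of the radioligand (1.85-2.78 MBq in 0.4 mL saline) into pentobarbital-anaesthetized (60 mg/kg) male Wistar rats (240 g). Tissues removed at 15 min and counted ex vivo. Uptake is body-weight-corrected DAR = (cpm/g tissue)/(cpm injected/g body weight).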

Rattus norvegicus [3] = test: The Biodistribution of the antagonistic compound along with pretreated atropine (2.5 mg/kg) in male wistar rats after 15 minutes of injection in the plasma expressed as (body weight-corrected) uptake value; assay type: organism-based; details: in vivo, 0.25 h; method in brief: as §1
Rattus norvegicus [4] = test: The Biodistribution of the antagonistic compound along with pretreated atropine (2.5 mg/kg) in male wistar rats after 15 minutes of injection in the red blood cells expressed as (body weight-corrected) uptake value; Below limit of detection; assay type: organism-based; details: in vivo, 0.25 h; method in brief: as §1
Rattus norvegicus [5] = test: The Biodistribution of the antagonistic compound along with pretreated atropine (2.5 mg/kg) in male wistar rats after 15 minutes of injection in the spleen expressed as (body weight-corrected) uptake value; assay type: organism-based; details: in vivo, 0.25 h; method in brief: as §1
Rattus norvegicus [6] = test: The Biodistribution of the antagonistic compound along with pretreated atropine (2.5 mg/kg) in male wistar rats after 15 minutes of injection in the submandibular gland expressed as (body weight-corrected) uptake value; assay type: organism-based; details: in vivo, 0.25 h; method in brief: as §1
Rattus norvegicus [7] = test: The Biodistribution of the antagonistic compound along with pretreated atropine (2.5 mg/kg) in male wistar rats after 15 minutes of injection in the testes expressed as (body weight-corrected) uptake value; assay type: organism-based, Testis; details: in vivo, 0.25 h; method in brief: as §1
Rattus norvegicus [8] = test: The Biodistribution of the antagonistic compound along with pretreated atropine (2.5 mg/kg) in male wistar rats after 15 minutes of injection in the trachea expressed as (body weight-corrected) uptake value; assay type: organism-based; details: in vivo, 0.25 h; method in brief: as §1
Rattus norvegicus [9] = organism: Rattus norvegicus; test: The Biodistribution of the antagonistic compound in male wistar rats, after 15 minutes of injection in the bladder expressed as (body weight-corrected) uptake value; assay type: organism-based, Urinary bladder/Urine; details: in vivo, 0.25 h
Rattus norvegicus [10] = organism: Rattus norvegicus; test: The Biodistribution of the antagonistic compound in male wistar rats, after 15 minutes of injection in the cerebellum expressed as (body weight-corrected) uptake value; Below limit of detection; assay type: organism-based; details: in vivo, 0.25 h
Rattus norvegicus [11] = organism: Rattus norvegicus; test: The Biodistribution of the antagonistic compound in male wistar rats, after 15 minutes of injection in the cortex expressed as (body weight-corrected) uptake value; Below limit of detection; assay type: organism-based; details: in vivo, 0.25 h
Rattus norvegicus [12] = organism: Rattus norvegicus; test: The Biodistribution of the antagonistic compound in male wistar rats, after 15 minutes of injection in the fat; assay type: organism-based; details: in vivo, 0.25 h
Rattus norvegicus [13] = organism: Rattus norvegicus; test: The Biodistribution of the antagonistic compound in male wistar rats, after 15 minutes of injection in the heart expressed as (body weight-corrected) uptake value; assay type: organism-based; details: in vivo, 0.25 h
Rattus norvegicus [14] = organism: Rattus norvegicus; test: The Biodistribution of the antagonistic compound in male wistar rats, after 15 minutes of injection in the intestine expressed as (body weight-corrected) uptake value; assay type: organism-based; details: in vivo, 0.25 h
Rattus norvegicus [15] = organism: Rattus norvegicus; test: The Biodistribution of the antagonistic compound in male wistar rats, after 15 minutes of injection in the kidney expressed as (body weight-corrected) uptake value; assay type: organism-based; details: in vivo, 0.25 h
Rattus norvegicus [16] = organism: Rattus norvegicus; test: The Biodistribution of the antagonistic compound in male wistar rats, after 15 minutes of injection in the lung expressed as (body weight-corrected) uptake value; assay type: organism-based; details: in vivo, 0.25 h
Rattus norvegicus [17] = organism: Rattus norvegicus; test: The Biodistribution of the antagonistic compound in male wistar rats, after 15 minutes of injection in the muscle expressed as (body weight-corrected) uptake value; assay type: organism-based, Muscle tissue; details: in vivo, 0.25 h
Rattus norvegicus [18] = organism: Rattus norvegicus; test: The Biodistribution of the antagonistic compound in male wistar rats, after 15 minutes of injection in the pancreas expressed as (body weight-corrected) uptake value; assay type: organism-based; details: in vivo, 0.25 h
Rattus norvegicus [19] = organism: Rattus norvegicus; test: The Biodistribution of the antagonistic compound in male wistar rats, after 15 minutes of injection in the plasma expressed as (body weight-corrected) uptake value; assay type: organism-based; details: in vivo, 0.25 h
Rattus norvegicus [20] = test: The Biodistribution of the antagonistic compound along with pretreated atropine (2.5 mg/kg) in male wistar rats after 15 minutes of injection in the bladder; assay type: organism-based, Urinary bladder/Urine; details: in vivo, 0.25 h; method in brief: as §1
Rattus norvegicus [21] = test: The Biodistribution of the antagonistic compound along with pretreated atropine (2.5 mg/kg) in male wistar rats after 15 minutes of injection in the cerebellum; Below limit of detection; assay type: organism-based; details: in vivo, 0.25 h; method in brief: as §1
Rattus norvegicus [22] = test: The Biodistribution of the antagonistic compound along with pretreated atropine (2.5 mg/kg) in male wistar rats after 15 minutes of injection in the cortex expressed as (body weight-corrected) uptake value; Below limit of detection; assay type: organism-based; details: in vivo, 0.25 h; method in brief: as §1
Rattus norvegicus [23] = test: The Biodistribution of the antagonistic compound along with pretreated atropine (2.5 mg/kg) in male wistar rats after 15 minutes of injection in the fat expressed as (body weight-corrected) uptake value; assay type: organism-based, Adipose tissue; details: in vivo, 0.25 h; method in brief: as §1
Rattus norvegicus [24] = test: The Biodistribution of the antagonistic compound along with pretreated atropine (2.5 mg/kg) in male wistar rats after 15 minutes of injection in the heart expressed as (body weight-corrected) uptake value; assay type: organism-based; details: in vivo, 0.25 h; method in brief: as §1
Rattus norvegicus [25] = organism: Rattus norvegicus; test: The Biodistribution of the antagonistic compound in male wistar rats, after 15 minutes of injection in the red blood cells expressed as (body weight-corrected) uptake value; Below limit of detection; assay type: organism-based; details: in vivo, 0.25 h
Rattus norvegicus [26] = organism: Rattus norvegicus; test: The Biodistribution of the antagonistic compound in male wistar rats, after 15 minutes of injection in the spleen; assay type: organism-based; details: in vivo, 0.25 h
Rattus norvegicus [27] = organism: Rattus norvegicus; test: The Biodistribution of the antagonistic compound in male wistar rats, after 15 minutes of injection in the stomach expressed as (body weight-corrected) uptake value; assay type: organism-based; details: in vivo, 0.25 h
Rattus norvegicus [28] = organism: Rattus norvegicus; test: The Biodistribution of the antagonistic compound in male wistar rats, after 15 minutes of injection in the submandibular gland expressed as (body weight-corrected) uptake value; assay type: organism-based; details: in vivo, 0.25 h
Rattus norvegicus [29] = organism: Rattus norvegicus; test: The Biodistribution of the antagonistic compound in male wistar rats, after 15 minutes of injection in the testes expressed as (body weight-corrected) uptake value; assay type: organism-based, Testis; details: in vivo, 0.25 h
Rattus norvegicus [30] = test: The Biodistribution of the antagonistic compound along with pretreated atropine (2.5 mg/kg) in male wistar rats after 15 minutes of injection in the intestine expressed as (body weight-corrected) uptake value; assay type: organism-based; details: in vivo, 0.25 h; method in brief: as §1
Rattus norvegicus [31] = test: The Biodistribution of the antagonistic compound along with pretreated atropine (2.5 mg/kg) in male wistar rats after 15 minutes of injection in the kidney expressed as (body weight-corrected) uptake value; assay type: organism-based; details: in vivo, 0.25 h; method in brief: as §1
Rattus norvegicus [32] = test: The Biodistribution of the antagonistic compound along with pretreated atropine (2.5 mg/kg) in male wistar rats after 15 minutes of injection in the liver expressed as (body weight-corrected) uptake value; assay type: organism-based; details: in vivo, 0.25 h; method in brief: as §1
Rattus norvegicus [33] = test: The Biodistribution of the antagonistic compound along with pretreated atropine (2.5 mg/kg) in male wistar rats after 15 minutes of injection in the lung expressed as (body weight-corrected) uptake value; assay type: organism-based; details: in vivo, 0.25 h; method in brief: as §1
Rattus norvegicus [34] = test: The Biodistribution of the antagonistic compound along with pretreated atropine (2.5 mg/kg) in male wistar rats after 15 minutes of injection in the muscle expressed as (body weight-corrected) uptake value; assay type: organism-based, Muscle tissue; details: in vivo, 0.25 h; method in brief: as §1
[35] = molecular target: T1, Muscarinic acetylcholine receptor M2 (Rattus norvegicus, UniProt P10980); test: Binding affinity towards rat Muscarinic acetylcholine receptor M2 was determined
T1 sequence (P10980 whole entry): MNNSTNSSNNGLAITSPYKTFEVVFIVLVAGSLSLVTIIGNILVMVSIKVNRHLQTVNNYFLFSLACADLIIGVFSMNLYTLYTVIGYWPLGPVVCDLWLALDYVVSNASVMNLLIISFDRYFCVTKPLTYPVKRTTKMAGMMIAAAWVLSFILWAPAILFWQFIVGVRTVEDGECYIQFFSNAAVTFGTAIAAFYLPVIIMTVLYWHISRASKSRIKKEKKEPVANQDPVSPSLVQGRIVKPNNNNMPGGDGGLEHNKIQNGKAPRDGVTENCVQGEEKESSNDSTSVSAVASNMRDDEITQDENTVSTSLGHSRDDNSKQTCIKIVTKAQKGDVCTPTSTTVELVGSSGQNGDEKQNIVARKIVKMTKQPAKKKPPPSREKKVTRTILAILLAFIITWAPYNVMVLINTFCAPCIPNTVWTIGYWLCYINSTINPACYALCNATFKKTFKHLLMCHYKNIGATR

[36] = molecular target: T2, Muscarinic acetylcholine receptor M1 (Bos taurus, UniProt Q8WMX0); assay type: cell membranes, Brain, Membrane
T2 sequence (Q8WMX0 whole entry): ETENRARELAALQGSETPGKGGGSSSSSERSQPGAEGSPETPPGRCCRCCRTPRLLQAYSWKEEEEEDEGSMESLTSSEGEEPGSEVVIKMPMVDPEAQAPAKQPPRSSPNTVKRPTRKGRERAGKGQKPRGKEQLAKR

[37] = molecular target: T3, Muscarinic acetylcholine receptor M1 (Rattus norvegicus, UniProt P08482); test: Binding affinity towards rat Muscarinic acetylcholine receptor M1 was determined
T3 sequence (P08482 whole entry): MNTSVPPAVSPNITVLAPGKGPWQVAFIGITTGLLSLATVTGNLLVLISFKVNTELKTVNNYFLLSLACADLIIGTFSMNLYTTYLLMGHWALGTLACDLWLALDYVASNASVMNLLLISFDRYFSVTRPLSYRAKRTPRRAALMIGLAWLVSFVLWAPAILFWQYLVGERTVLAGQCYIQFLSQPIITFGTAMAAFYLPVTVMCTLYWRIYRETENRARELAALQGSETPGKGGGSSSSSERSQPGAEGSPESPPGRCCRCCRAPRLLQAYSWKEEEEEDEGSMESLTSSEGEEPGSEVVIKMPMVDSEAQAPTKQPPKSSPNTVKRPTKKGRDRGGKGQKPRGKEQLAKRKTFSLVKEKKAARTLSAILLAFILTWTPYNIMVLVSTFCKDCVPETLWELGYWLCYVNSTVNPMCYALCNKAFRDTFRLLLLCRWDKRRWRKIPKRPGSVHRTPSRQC

Rattus norvegicus [38] = organism: Rattus norvegicus; test: The Biodistribution of the antagonistic compound in male wistar rats, after 15 minutes of injection in the liver expressed as (body weight-corrected) uptake value; assay type: organism-based; details: in vivo, 0.25 h
Rattus norvegicus [39] = test: The Biodistribution of the antagonistic compound along with pretreated atropine (2.5 mg/kg) in male wistar rats after 15 minutes of injection in the stomach expressed as (body weight-corrected) uptake value; assay type: organism-based; details: in vivo, 0.25 h; method in brief: as §1

C[N+]1(C)CCC(OC(=O)[C@](O)(c2ccccc2)C2CCCCC2)CC1.[I-]
Uptake value (Rattus norvegicus [1]): 0.89 | Uptake value (Rattus norvegicus [2]): 0.35 | Uptake value (Rattus norvegicus [3]): 0.19 | Uptake value (Rattus norvegicus [4]): Not Active | Uptake value (Rattus norvegicus [5]): 0.12 | Uptake value (Rattus norvegicus [6]): 0.23 | Uptake value (Rattus norvegicus [7]): 0.16 | Uptake value (Rattus norvegicus [8]): 0.26 | Uptake value (Rattus norvegicus [9]): 4.68 | Uptake value (Rattus norvegicus [10]): Not Active | Uptake value (Rattus norvegicus [11]): Not Active | Uptake value (Rattus norvegicus [12]): 0.1 | Uptake value (Rattus norvegicus [13]): 12.78 | Uptake value (Rattus norvegicus [14]): 6.08 | Uptake value (Rattus norvegicus [15]): 2.75 | Uptake value (Rattus norvegicus [16]): 1.03 | Uptake value (Rattus norvegicus [17]): 0.07 | Uptake value (Rattus norvegicus [18]): 2.85 | Uptake value (Rattus norvegicus [19]): 0.1 | Uptake value (Rattus norvegicus [20]): 5.92 | Uptake value (Rattus norvegicus [21]): Not Active | Uptake value (Rattus norvegicus [22]): Not Active | Uptake value (Rattus norvegicus [23]): 0.37 | Uptake value (Rattus norvegicus [24]): 0.12 | Uptake value (Rattus norvegicus [25]): Not Active | Uptake value (Rattus norvegicus [26]): 1.23 | Uptake value (Rattus norvegicus [27]): 2.76 | Uptake value (Rattus norvegicus [28]): 2.64 | Uptake value (Rattus norvegicus [29]): 0.12 | Uptake value (Rattus norvegicus [30]): 0.97 | Uptake value (Rattus norvegicus [31]): 4.32 | Uptake value (Rattus norvegicus [32]): 9.41 | Uptake value (Rattus norvegicus [33]): 0.11 | Uptake value (Rattus norvegicus [34]): 0.07 | Ki [35]: 0.21 nM | Ki [36]: 0.02 nM | Ki [37]: 0.01 nM | Uptake value (Rattus norvegicus [38]): 5.42 | Uptake value (Rattus norvegicus [39]): 0.22
